Results on 22 compounds are retold here after ChEMBL document CHEMBL4732210, “Discovery of new phenyl sulfonyl-pyrimidine carboxylate derivatives as the potential multi-target drugs with effective anti-Alzheimer's action: Design, synthesis, crystal structure and in-vitro biological evaluation” (Eur J Med Chem, 2021).

Broadly, the inhibition is the share of the control response that was lost under treatment.

The species entered for test [1] is Homo sapiens. Nature of the test: Selectivity index, ratio of IC50 for BuChE in human serum to IC50 for AChE in human erythrocytes measured by DTNB reagent based Ellman's method. In kind it is cell-based. For orientation: In Ellman's method for cholinesterases, released thiocholine reacts with DTNB.
In test [2] the target is Acetylcholinesterase (Homo sapiens) (UniProt P22303). Nature of the test: Inhibition of AChE in human erythrocytes assessed as inhibition of AChE-induced amyloid beta (1 to 42) aggregation by measuring reduced particle size at 10 uM measured after 48 hrs by Dynamic light scattering analysis. It is filed as cell-based. Particulars: Erythrocyte. The essentials: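 Aβ1-42 with AChE (10 unit/mL) incubated with compound at 10 μM in PBS pH 7.4, in the dark for 48 h at 37 °C. Particle size distribution then measured by dynamic light scattering.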

Test [3] shares this target. Nature of the test: Inhibition of AChE in human erythrocytes assessed as inhibition of AChE-induced amyloid beta(1 to 42) aggregation at Abeta42:compound concentration ratio of 10:10 measured after 48 hrs by thioflavin-T assay. In kind it is cell-based. As to conditions: Erythrocyte. The method in brief:
(§1)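 Aβ1-42 (stock in 1% ammonium hydroxide; final 10 μM) plus human erythrocyte AChE. Incubated 48 h at 37 °C with or without compound (5, 10, 20 μM; DMSO stock diluted in PBS pH 7.4). Then diluted in 50 mM glycine-NaOH pH 8.0 containing 5 μM thioflavin T. Fluorescence normalised to control; three separate experiments.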

The subject of test [4] is MC65. Kind of test: Neuroprotective activity in human MC65 cells cultured in TC-deficient medium assessed as inhibition of TC-deficiency induced oxidative stress by measuring increase in cell viability at 1 to 80 uM measured after 12 hrs by MTT assay. It is filed as functional, cell-based. Particulars: dose 1-80 µM. The method in brief:
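MC65 cells grown in MEM, PBS-washed and resuspended in MEM, then seeded at 5×10⁴ cells/well with or without TC. Compounds (80–1 μM) added to TC-free wells and incubated 12 h at 37 °C. MTT (5 mg/ml) added for a further 4 h; formazan dissolved in DMSO:H₂O 1:1 and read at 570 nm. Viability expressed as % of +TC control. Triplicate wells, three runs.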

Test [5] concerns the target Acetylcholinesterase (Homo sapiens) (UniProt P22303). Kind of test: Inhibition of AChE in human erythrocytes assessed as inhibition of AChE-induced amyloid beta(1 to 42) aggregation at Abeta42:compound concentration ratio of 10:20 measured after 48 hrs by thioflavin-T assay. In kind it is cell-based. As to conditions: Erythrocyte. The method in brief: as §1
In test [6] the target is Amyloid-beta precursor protein (Homo sapiens) (UniProt P05067). Nature of the test: Inhibition of self-induced amyloid beta (1 to 42) (unknown origin) aggregation assessed as reduced particle size at 10 uM measured after 48 hrs by Dynamic light scattering analysis. The method in brief: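 Aβ1-42 stock (100 μM) in PBS pH 7.4, […], incubated with compound (10 μM) in the dark at 37 °C for 48 h. Particle size distribution then measured by dynamic light scattering.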

For test [7] the target is unchanged. Kind of test: Inhibition of amyloid beta (1 to 42) (unknown origin) aggregation at 22 uM measured after 24 hrs by Transmission electron microscopy method. The method in brief: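 Aβ1-42 (44 μM) co-incubated with compound (22 μM) at 37 °C for 24 h. 10 μL aliquots placed on carbon-coated copper grids, stained with 1% uranyl acetate, blotted and dried 15 min at room temperature. Fibril morphology imaged by […]TEM. Controls were Aβ1-42 alone at 37 °C for 24 h and Aβ1-42 alone at 0 h.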

The target of test [8] is Acetylcholinesterase (Homo sapiens) (UniProt P22303). Nature of the test: Non-competitive inhibition of AChE in human erythrocytes assessed as ratio of Vmax to Km at 100 nM measured at 2 mins interval for 10 mins by Lineweaver-Burk plot analysis. It is filed as cell-based. As to conditions: Erythrocyte. The essentials:
(§2)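 Human AChE kinetics in the Ellman DTNB assay. Inhibitor at 25, 50 and 100 nM, each with six ATCI concentrations, against an inhibitor-free series. Activity read every 2 min over 10 min. Km and Vmax from Michaelis–Menten non-linear regression; mechanism from Lineweaver–Burk plots; Ki from Dixon plot over four inhibitor concentrations and from slope/intercept replots. Triplicate.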

Test [9] shares this target. Kind of test: Non-competitive inhibition of AChE in human erythrocytes assessed as ratio of Vmax to Km at 25 nM measured at 2 mins interval for 10 mins by Lineweaver-Burk plot analysis. In kind it is cell-based. Particulars: Erythrocyte. The essentials: as §2
The target is the same in test [10]. Kind of test: Non-competitive inhibition of AChE in human erythrocytes assessed as decrease in Vmax with constant Km measured at 2 mins interval for 10 mins by Lineweaver-Burk plot analysis. As to conditions: Erythrocyte. It is filed as cell-based. The essentials:
as §2

The target is the same in test [11]. Kind of test: Non-competitive inhibition of AChE in human erythrocytes assessed as ratio of Vmax to Km at 50 nM measured at 2 mins interval for 10 mins by Lineweaver-Burk plot analysis. It is filed as cell-based. Particulars: Erythrocyte. The method in brief:
as §2

The source made the active and inactive calls. The rule behind the calls is not given here.

Chain of Acetylcholinesterase (Homo sapiens) (P22303 whole entry): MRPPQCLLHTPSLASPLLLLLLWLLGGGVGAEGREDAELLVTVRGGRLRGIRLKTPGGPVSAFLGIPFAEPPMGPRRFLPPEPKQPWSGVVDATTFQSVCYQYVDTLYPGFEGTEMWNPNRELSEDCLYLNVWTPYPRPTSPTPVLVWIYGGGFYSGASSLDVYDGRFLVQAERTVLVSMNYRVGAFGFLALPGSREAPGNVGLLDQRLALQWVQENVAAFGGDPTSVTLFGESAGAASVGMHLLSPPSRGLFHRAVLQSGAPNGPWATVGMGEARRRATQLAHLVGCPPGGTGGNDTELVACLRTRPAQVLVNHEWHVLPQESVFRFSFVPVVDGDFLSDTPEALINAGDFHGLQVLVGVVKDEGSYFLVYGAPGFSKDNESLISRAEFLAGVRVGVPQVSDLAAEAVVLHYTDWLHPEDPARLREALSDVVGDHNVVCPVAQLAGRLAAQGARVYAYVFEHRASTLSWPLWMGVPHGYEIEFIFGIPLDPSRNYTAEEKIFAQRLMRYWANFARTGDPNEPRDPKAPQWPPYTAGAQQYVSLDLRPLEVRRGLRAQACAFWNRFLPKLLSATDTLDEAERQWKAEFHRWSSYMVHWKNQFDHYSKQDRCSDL
Chain of Amyloid-beta precursor protein (Homo sapiens) (P05067 whole entry): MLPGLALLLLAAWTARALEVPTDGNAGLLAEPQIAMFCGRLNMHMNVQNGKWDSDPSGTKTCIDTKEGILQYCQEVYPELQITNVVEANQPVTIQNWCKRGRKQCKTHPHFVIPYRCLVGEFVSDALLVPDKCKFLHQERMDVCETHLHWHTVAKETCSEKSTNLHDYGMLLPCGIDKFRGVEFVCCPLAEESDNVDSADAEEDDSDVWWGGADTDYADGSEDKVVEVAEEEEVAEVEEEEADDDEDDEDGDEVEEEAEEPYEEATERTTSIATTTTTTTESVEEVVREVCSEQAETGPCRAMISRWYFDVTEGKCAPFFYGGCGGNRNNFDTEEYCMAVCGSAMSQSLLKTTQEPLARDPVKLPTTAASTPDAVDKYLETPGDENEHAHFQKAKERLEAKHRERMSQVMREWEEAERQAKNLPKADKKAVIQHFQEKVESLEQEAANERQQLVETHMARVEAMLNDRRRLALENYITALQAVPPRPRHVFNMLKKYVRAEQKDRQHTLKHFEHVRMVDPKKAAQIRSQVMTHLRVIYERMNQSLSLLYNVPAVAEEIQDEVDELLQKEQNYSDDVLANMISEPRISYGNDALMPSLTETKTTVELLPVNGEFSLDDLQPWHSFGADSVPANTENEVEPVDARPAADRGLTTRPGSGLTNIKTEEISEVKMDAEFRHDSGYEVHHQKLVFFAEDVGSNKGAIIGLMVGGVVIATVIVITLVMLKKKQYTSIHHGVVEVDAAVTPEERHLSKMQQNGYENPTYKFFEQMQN

Turning to `CCOC(=O)c1c(C)nc(N2CCN(S(=O)(=O)c3ccc(NC(C)=O)cc3)CC2)nc1-c1ccccc1`, the Ratio IC50 in test [1] came to 0.54. The same measure, in the same setting: next, `CCOC(=O)c1c(C)nc(N2CCN(S(=O)(=O)c3ccc(N)c(Cl)c3)CC2)nc1-c1ccc(OC)cc1`: 0.43; `CCOC(=O)c1c(C)nc(N2CCN(S(=O)(=O)c3ccc(N)c(OC)c3)CC2)nc1-c1ccc(OC)c(OC)c1`: 0.4.

As to `CCOC(=O)c1c(C)nc(N2CCN(S(=O)(=O)c3ccc(N)c(OC)c3)CC2)nc1-c1ccccc1`, the Ratio IC50 in test [1] was 0.29. Still for that read-out and setting: with `CCOC(=O)c1c(C)nc(N2CCN(S(=O)(=O)c3ccc(NC(C)=O)c(OC)c3)CC2)nc1-c1ccc(OC)cc1` the figure was 0.4; with `CCOC(=O)c1c(C)nc(N2CCN(S(=O)(=O)c3ccc(N)c(OC)c3)CC2)nc1-c1ccc(OC)cc1`, 0.36. On the same count and under the same terms, with `CCOC(=O)c1c(C)nc(N2CCN(S(=O)(=O)c3ccc(NC(C)=O)c(F)c3)CC2)nc1-c1ccc(OC)cc1` the figure was 0.42.

Regarding `CCOC(=O)c1c(C)nc(N2CCN(S(=O)(=O)c3ccc(N)cc3)CC2)nc1-c1ccc(OC)c(OC)c1`, the Ratio IC50 in [1] was found to be 0.31. Consider `CCOC(=O)c1c(C)nc(N2CCN(S(=O)(=O)c3ccc(N)cc3)CC2)nc1-c1ccc(OC)cc1`, for which the Ratio IC50 in [1] came out at 0.33. The same measure, in the same setting: next, `CCOC(=O)c1c(C)nc(N2CCN(S(=O)(=O)c3ccc(N)c(Cl)c3)CC2)nc1-c1ccccc1`: 0.57.

In the case of `CCOC(=O)c1c(C)nc(N2CCN(S(=O)(=O)c3ccc(NC(C)=O)c(Cl)c3)CC2)nc1-c1ccc(OC)cc1`, in test [1], the Ratio IC50 turned out to be 0.4.

As to `CCOC(=O)c1c(C)nc(N2CCN(S(=O)(=O)c3ccc(N)c(F)c3)CC2)nc1-c1ccc(OC)c(OC)c1`, the Ratio IC50 in [1] is 0.37. Same read-out and setting: next, `CCOC(=O)c1c(C)nc(N2CCN(S(=O)(=O)c3ccc(NC(C)=O)c(F)c3)CC2)nc1-c1ccc(OC)c(OC)c1`: 0.41; `CCOC(=O)c1c(C)nc(N2CCN(S(=O)(=O)c3ccc(N)c(F)c3)CC2)nc1-c1ccc(OC)cc1`: 0.64. As for `CCOC(=O)c1c(C)nc(N2CCN(S(=O)(=O)c3ccc(NC(C)=O)c(Cl)c3)CC2)nc1-c1ccccc1`, the Ratio IC50 in test [1] came to 0.61. Still for that read-out and setting: with `CCOC(=O)c1c(C)nc(N2CCN(S(=O)(=O)c3ccc(NC(C)=O)cc3)CC2)nc1-c1ccc(OC)cc1` the figure was 0.42; with `CCOC(=O)c1c(C)nc(N2CCN(S(=O)(=O)c3ccc(NC(C)=O)c(F)c3)CC2)nc1-c1ccccc1`, 0.35. On the same count and under the same terms, with `CCOC(=O)c1c(C)nc(N2CCN(S(=O)(=O)c3ccc(NC(C)=O)c(OC)c3)CC2)nc1-c1ccccc1` the figure was 0.42; with `CCOC(=O)c1c(C)nc(N2CCN(S(=O)(=O)c3ccc(NC(C)=O)c(OC)c3)CC2)nc1-c1ccc(OC)c(OC)c1`, 0.38. On to `CCOC(=O)c1c(C)nc(N2CCN(S(=O)(=O)c3ccc(N)c(Cl)c3)CC2)nc1-c1ccc(OC)c(OC)c1`, for which the inhibition result in test [2], in test [6] and in [7] was “Active” in each case. The inhibition in test [3] amounted to 22.2%; in [5] it was 35.3%. Further, the Ratio IC50 in test [1] stood at 0.28. Further, the outcome in test [4] was Active. Consider `CCOC(=O)c1c(C)nc(N2CCN(S(=O)(=O)c3ccc(NC(C)=O)c(Cl)c3)CC2)nc1-c1ccc(OC)c(OC)c1`, for which the Vmax/Km in [8] is 0.056; in [9], 0.094; in test [11], 0.076. The inhibition entry in test [2], in [10], in test [6] and in test [7] was “Active” throughout. In addition, the inhibition in [3] was 35.5%; in test [5] it was 51.3%. For the same compound, in [1], the Ratio IC50 was 0.23. With `CCOC(=O)c1c(C)nc(N2CCN(S(=O)(=O)c3ccc(NC(C)=O)cc3)CC2)nc1-c1ccc(OC)c(OC)c1`, the Ratio IC50 in test [1] was 0.35.
